Results reported in ChEMBL document CHEMBL1147105, “In vitro and in vivo activities of PD 0305970 and PD 0326448, new bacterial gyrase/topoisomerase inhibitors with potent antibacterial activities versus multidrug-resistant gram-positive and fastidious organism groups” (2007).

What was measured:
[1] = tested on: Enterococcus faecalis; experiment: Antibacterial activity against VanB-resistant Enterococcus faecalis; format: functional
How it was run: (§1)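 Broth microdilution MIC per CLSI guidelines, incubated at 35°C. Cation-adjusted Mueller-Hinton broth for nonfastidious organisms and staphylococci. Streptococci tested in the same broth with 3% lysed horse blood. Anaerobes tested in supplemented Brucella broth inside an anaerobe chamber (5% CO2, 5% H2, 90% N2), read after 48 h. Strains were mainly recent clinical isolates with confirmed identity.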

[2] = tested on: Enterococcus faecalis; experiment: Antibacterial activity against beta-lactamase positive Enterococcus faecalis; format: functional
How it was run: (§2)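 MIC by CLSI broth microdilution for nonfastidious organisms, in cation-adjusted Mueller-Hinton broth incubated at 35°C.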

[3] = tested on: Enterococcus faecium; experiment: Antibacterial activity against Enterococcus faecium; format: functional; how it was run: as §1
[4] = tested on: Enterococcus faecium; experiment: Antibacterial activity against VanB-resistant Enterococcus faecium; format: functional; how it was run: as §1
[5] = tested on: Enterococcus casseliflavus; experiment: Antibacterial activity against Enterococcus casseliflavus; format: functional
[6] = tested on: Enterococcus gallinarum; experiment: Antibacterial activity against Enterococcus gallinarum; format: functional
[7] = tested on: Corynebacterium jeikeium; experiment: Antibacterial activity against Corynebacterium jeikeium; format: functional
How it was run: (§3)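 Broth microdilution MIC following CLSI guidelines, in cation-adjusted Mueller-Hinton broth containing 3% lysed horse blood, incubated at 35°C. Clinical isolates with identity confirmed. Reported as MIC range, MIC50 and MIC90.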

[8] = tested on: Corynebacterium sp.; experiment: Antibacterial activity against Corynebacterium sp.; format: functional; how it was run: as §3
[9] = tested on: Haemophilus influenzae; experiment: Antibacterial activity against beta-lactamase negative Haemophilus influenzae; format: functional
How it was run: (§4)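 Broth microdilution MIC following CLSI guidelines, in Haemophilus test medium at 35°C.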

[10] = tested on: Haemophilus influenzae; experiment: Antibacterial activity against beta-lactamase positive Haemophilus influenzae; format: functional; how it was run: as §4
[11] = tested on: Moraxella catarrhalis; experiment: Antibacterial activity against beta-lactamase negative Moraxella catarrhalis; format: functional
[12] = tested on: Moraxella catarrhalis; experiment: Antibacterial activity against beta-lactamase positive Moraxella catarrhalis; format: functional
[13] = tested on: Neisseria gonorrhoeae; experiment: Antibacterial activity against Neisseria gonorrhoeae; format: functional
How it was run: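 MIC by broth microdilution in gonococcal broth, incubated at 35°C in 5% CO2. Reported as MIC range, MIC50 and MIC90.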

[14] = tested on: Citrobacter koseri; experiment: Antibacterial activity against Citrobacter diversus; format: functional
How it was run: (§5)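 Broth microdilution MIC following CLSI guidelines, in cation-adjusted Mueller-Hinton broth, incubated at 35°C. Recent clinical isolates and reference strains, with identity confirmed by automated and standard microbiological methods. Results reported as MIC range, MIC50 and MIC90.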

[15] = tested on: Citrobacter freundii; experiment: Antibacterial activity against Citrobacter freundii; format: functional; how it was run: as §5
[16] = tested on: Escherichia coli; experiment: Antibacterial activity against Escherichia coli; format: functional; how it was run: as §5
[17] = tested on: Klebsiella oxytoca; experiment: Antibacterial activity against Klebsiella oxytoca; format: functional; how it was run: as §5
[18] = tested on: Proteus vulgaris; experiment: Antibacterial activity against Proteus vulgaris; format: functional; how it was run: as §5
[19] = tested on: Salmonella typhimurium; experiment: Antibacterial activity against Salmonella enterica serovar Typhimurium; format: functional, Salmonella enterica subsp. enterica serovar Typhimurium; how it was run: as §5
[20] = tested on: Shigella dysenteriae; experiment: Antibacterial activity against Shigella dysenteriae; format: functional
[21] = tested on: Shigella flexneri; experiment: Antibacterial activity against Shigella flexneri; format: functional; how it was run: as §5
[22] = tested on: Shigella sonnei; experiment: Antibacterial activity against Shigella sonnei; format: functional; how it was run: as §5
[23] = tested on: Serratia marcescens; experiment: Antibacterial activity against Serratia marcescens; format: functional; how it was run: as §5
[24] = tested on: Acinetobacter sp.; experiment: Antibacterial activity against Acinetobacter sp.; format: functional; how it was run: as §5
[25] = tested on: Actinomyces sp.; experiment: Antibacterial activity against Actinomyces sp.; format: functional
[26] = tested on: Finegoldia magna; experiment: Antibacterial activity against Peptostreptococcus magnus; format: functional
How it was run: (§6)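 Anaerobic broth microdilution MIC following CLSI guidelines, in supplemented Brucella broth. Run in an anaerobe chamber under 5% CO2, 5% H2 and 90% N2 at 35°C, and read after 48 h. Reported as MIC range, MIC50 and MIC90.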

[27] = tested on: Clostridium perfringens; experiment: Antibacterial activity against Clostridium perfringens; format: functional; how it was run: as §1
[28] = tested on: Fusobacterium nucleatum; experiment: Antibacterial activity against Fusobacterium nucleatum; format: functional; how it was run: as §6
[29] = tested on: Fusobacterium necrophorum; experiment: Antibacterial activity against Fusobacterium necrophorum; format: functional; how it was run: as §6
[30] = tested on: Bacteroides fragilis; experiment: Antibacterial activity against Bacteroides fragilis; format: functional; how it was run: as §6
[31] = tested on: Bacteroides ovatus; experiment: Antibacterial activity against Bacteroides ovatus; format: functional; how it was run: as §6
[32] = tested on: Staphylococcus aureus; experiment: Antibacterial activity against oxacillin-susceptible Staphylococcus aureus; format: functional; how it was run: as §2
[33] = tested on: Staphylococcus aureus; experiment: Antibacterial activity against oxacillin and levofloxacin-resistant Staphylococcus aureus; format: functional; how it was run: as §1
[34] = tested on: Staphylococcus aureus; experiment: Antibacterial activity against vancomycin-intermediate Staphylococcus aureus; format: functional; how it was run: as §1
[35] = tested on: Staphylococcus epidermidis; experiment: Antibacterial activity against oxacillin-resistant Staphylococcus epidermidis; format: functional; how it was run: as §1
[36] = tested on: Staphylococcus haemolyticus; experiment: Antibacterial activity against Staphylococcus haemolyticus; format: functional; how it was run: as §3
[37] = tested on: Streptococcus equinus; experiment: Antibacterial activity against Streptococcus bovis; format: functional
How it was run: (§7)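 Broth microdilution MIC following CLSI guidelines, in cation-adjusted Mueller-Hinton broth with 3% lysed horse blood. Plates incubated at 35°C. Clinical isolates and reference strains, with identity confirmed by standard microbiological methods.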

[38] = tested on: Streptococcus sanguinis; experiment: Antibacterial activity against Streptococcus sanguis; format: functional; how it was run: as §7
[39] = tested on: Streptococcus pneumoniae; experiment: Antibacterial activity against penicillin-intermediate resistant Streptococcus pneumoniae; format: functional; how it was run: as §1
[40] = tested on: Enterococcus faecalis; experiment: Antibacterial activity against Enterococcus faecalis; format: functional; how it was run: as §1
[41] = tested on: Anaerococcus prevotii; experiment: Antibacterial activity against Peptostreptococcus prevotii; format: functional; how it was run: as §6
[42] = tested on: Prevotella bivia; experiment: Antibacterial activity against Prevotella bivia; format: functional; how it was run: as §6
[43] = tested on: Prevotella buccae; experiment: Antibacterial activity against Prevotella buccae; format: functional; conditions: Segatella buccae; how it was run: as §6
[44] = tested on: Prevotella melaninogenica; experiment: Antibacterial activity against Prevotella melaninogenica; format: functional; how it was run: as §6
[45] = tested on: Hoylesella oralis; experiment: Antibacterial activity against Prevotella oralis; format: functional; how it was run: as §6
[46] = tested on: Cutibacterium acnes; experiment: Antibacterial activity against Propionibacterium acnes; format: functional
[47] = tested on: Streptococcus mitis; experiment: Antibacterial activity against Streptococcus mitis; format: functional; how it was run: as §7
[48] = tested on: Salmonella enteritidis; experiment: Antibacterial activity against Salmonella enterica serovar Enteritidis; format: functional, Salmonella enterica subsp. enterica serovar Enteritidis; how it was run: as §5

C[C@H]1COc2c(N3CCN(C)CC3)c(F)cc3c(=O)c(C(=O)O)cn1c23.C[C@H]1COc2c(N3CCN(C)CC3)c(F)cc3c(=O)c(C(=O)O)cn1c23.O [LEVOFLOXACIN]
MIC50 [1]: 16 µg/mL | MIC90 [1]: 32 µg/mL | MIC [2]: 0.5 µg/mL | MIC50 [3]: 32 µg/mL | MIC90 [3]: 64 µg/mL | MIC [4]: 4 µg/mL | MIC50 [5]: 2 µg/mL | MIC90 [5]: 2 µg/mL | MIC50 [6]: 1 µg/mL | MIC90 [6]: 2 µg/mL | MIC50 [7]: 0.25 µg/mL | MIC90 [7]: 0.5 µg/mL | MIC50 [8]: 0.5 µg/mL | MIC90 [8]: 32 µg/mL | MIC50 [9]: 0.015 µg/mL | MIC90 [9]: 0.03 µg/mL | MIC50 [10]: 8 ng/mL | MIC90 [10]: 0.015 µg/mL | MIC50 [11]: 0.03 µg/mL | MIC90 [11]: 0.06 µg/mL | MIC50 [12]: 0.03 µg/mL | MIC90 [12]: 0.06 µg/mL | MIC50 [13]: 8 ng/mL | MIC90 [13]: 8 ng/mL | MIC50 [14]: 0.03 µg/mL | MIC90 [14]: 0.06 µg/mL | MIC50 [15]: 0.125 µg/mL | MIC90 [15]: 16 µg/mL | MIC50 [16]: 0.03 µg/mL | MIC90 [16]: 1 µg/mL | MIC50 [17]: 0.06 µg/mL | MIC90 [17]: 2 µg/mL | MIC [18]: 0.03 µg/mL | MIC50 [19]: 0.03 µg/mL | MIC90 [19]: 0.06 µg/mL | MIC50 [20]: 0.03 µg/mL | MIC90 [20]: 0.06 µg/mL | MIC50 [21]: 0.03 µg/mL | MIC90 [21]: 0.06 µg/mL | MIC50 [22]: 0.03 µg/mL | MIC90 [22]: 0.06 µg/mL | MIC50 [23]: 0.125 µg/mL | MIC90 [23]: 4 µg/mL | MIC50 [24]: 0.125 µg/mL | MIC90 [24]: 16 µg/mL | MIC [25]: 0.25 µg/mL | MIC [26]: 0.125 µg/mL | MIC90 [27]: 0.5 µg/mL | MIC [28]: 0.03 µg/mL | MIC [29]: 0.03 µg/mL | MIC50 [30]: 4 µg/mL | MIC90 [30]: 32 µg/mL | MIC50 [31]: 8 µg/mL | MIC90 [31]: 32 µg/mL | MIC50 [32]: 0.25 µg/mL | MIC90 [32]: 0.25 µg/mL | MIC50 [33]: 32 µg/mL | MIC90 [33]: 64 µg/mL | MIC [34]: 16 µg/mL | MIC50 [35]: 8 µg/mL | MIC90 [35]: 64 µg/mL | MIC50 [36]: 0.25 µg/mL | MIC90 [36]: 32 µg/mL | MIC50 [37]: 2 µg/mL | MIC90 [37]: 2 µg/mL | MIC50 [38]: 1 µg/mL | MIC90 [38]: 1 µg/mL | MIC50 [39]: 1 µg/mL | MIC90 [39]: 1 µg/mL | MIC50 [40]: 16 µg/mL | MIC90 [40]: 32 µg/mL | MIC [41]: 0.125 µg/mL | MIC50 [42]: 1 µg/mL | MIC90 [42]: 2 µg/mL | MIC50 [43]: 1 µg/mL | MIC90 [43]: 2 µg/mL | MIC50 [44]: 1 µg/mL | MIC90 [44]: 2 µg/mL | MIC50 [45]: 1 µg/mL | MIC90 [45]: 2 µg/mL | MIC50 [46]: 2 µg/mL | MIC90 [46]: 64 µg/mL | MIC50 [47]: 1 µg/mL | MIC90 [47]: 1 µg/mL | MIC50 [48]: 0.03 µg/mL | MIC90 [48]: 0.06 µg/mL
